Data set [1] concerns MCF7. In words: Antiproliferative activity against human MCF7 cells assessed as T/C value at 3.2 x 10^1 uM incubated for 96 hrs by propidium iodide based 2D monolayer assay. It counts as functional.
For data set [2], the system named is MCF7. Put plainly: Antiproliferative activity against human MCF7 cells assessed as T/C value at 1 x 10^-1 uM incubated for 96 hrs by propidium iodide based 2D monolayer assay. It counts as functional.
Data set [3] relates to MCF7. Put plainly: Antiproliferative activity against human MCF7 cells assessed as T/C value at 1 x 10^2 uM incubated for 96 hrs by propidium iodide based 2D monolayer assay. In kind it is functional.
The subject of data set [4] is MCF7. In words: Antiproliferative activity against human MCF7 cells assessed as T/C value at 1 x 10^1 uM incubated for 96 hrs by propidium iodide based 2D monolayer assay. It counts as functional.
Data set [5] relates to MCF7. Put plainly: Antiproliferative activity against human MCF7 cells assessed as T/C value at 1 uM incubated for 96 hrs by propidium iodide based 2D monolayer assay. It counts as functional.
For data set [6], the system named is MCF7. In words: Antiproliferative activity against human MCF7 cells assessed as T/C value at 3.2 x 10^-2 uM incubated for 96 hrs by propidium iodide based 2D monolayer assay. It counts as functional.
Data set [7] in a line: Toxicity in NMRI mouse xenografted with human 22Rv1 cells assessed as survival rate at 100 mg/kg, ip administered for 16 days and measured on day 40. As to conditions: in vivo. In kind it is organism-based. A digest of the protocol: (§1)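 Male NMRI nu/nu 22Rv1-xenograft mice were dosed i.p. at 100 mg/kg/day for 16–18 daily doses in 10% EtOH, 10% Cremophor EL, 5% dextrose vehicle. Body weight was recorded to assess tolerance, and adjusted survival and group median body weight loss were reported.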

Data set [8] can be described thus: Toxicity in NMRI mouse xenografted with human 22Rv1 cells assessed as body weight loss at 100 mg/kg, ip administered for 16 days and measured on day 40. In kind it is organism-based. As to conditions: in vivo, 384 h. A digest of the protocol:
as §1

Data set [9] has as its system CWR22R. Put plainly: Antitumor activity against human 22Rv1 cells xenografted in NMRI mouse assessed as reduction of tumor volume at 100 mg/kg, ip administered for 16 days and measured on day 10. In kind it is functional, organism-based. A digest of the protocol:
(§2)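 Male NMRI nu/nu mice carried hind-flank 22Rv1 implants and were randomised at 80–200 mm³ tumour volume. Compound was given i.p. at 100 mg/kg/day as 16–18 daily doses in 10% EtOH, 10% Cremophor EL, 5% dextrose; vehicle controls were treated likewise. Tumours were measured by two-dimensional caliper twice weekly and reported as relative tumour volume. T/C was taken from group medians; doubling and quadrupling times were derived from tumour volume.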

The nature of data set [10]: Toxicity in ip dosed NMRI nu/nu mouse assessed as maximum tolerated dose. As to conditions: in vivo. It counts as organism-based.
In data set [11] the test system is CWR22R. In words: Antitumor activity against human 22Rv1 cells xenografted in NMRI mouse assessed as tumor volume doubling time at 100 mg/kg, ip administered for 16 days (reference value: 2.7 day). It counts as functional. A digest of the protocol: as §2
Data set [12] deals with CWR22R. In words: Antitumor activity against human 22Rv1 cells xenografted in NMRI mouse assessed as tumor volume quadrupling time at 100 mg/kg, ip administered for 16 days (reference value: 6.2 day). In kind it is functional. A digest of the protocol:
as §2

Data set [13] deals with CWR22R. Put plainly: Antitumor activity against human 22Rv1 cells xenografted in NMRI mouse assessed as reduction of tumor volume at 100 mg/kg, ip administered for 16 days and measured on day 20. It counts as functional, organism-based. A digest of the protocol:
as §2

Data set [14] has as its system CWR22R. In words: Antitumor activity against human 22Rv1 cells xenografted in NMRI mouse assessed as inhibition of tumor growth by measuring T/C value at 100 mg/kg, ip administered for 16 days and measured on day 14. In kind it is functional. A digest of the protocol: as §2
Another data set addresses T1, Androgen receptor (Rattus norvegicus, UniProt P15207).
T1 sequence (P15207 whole entry): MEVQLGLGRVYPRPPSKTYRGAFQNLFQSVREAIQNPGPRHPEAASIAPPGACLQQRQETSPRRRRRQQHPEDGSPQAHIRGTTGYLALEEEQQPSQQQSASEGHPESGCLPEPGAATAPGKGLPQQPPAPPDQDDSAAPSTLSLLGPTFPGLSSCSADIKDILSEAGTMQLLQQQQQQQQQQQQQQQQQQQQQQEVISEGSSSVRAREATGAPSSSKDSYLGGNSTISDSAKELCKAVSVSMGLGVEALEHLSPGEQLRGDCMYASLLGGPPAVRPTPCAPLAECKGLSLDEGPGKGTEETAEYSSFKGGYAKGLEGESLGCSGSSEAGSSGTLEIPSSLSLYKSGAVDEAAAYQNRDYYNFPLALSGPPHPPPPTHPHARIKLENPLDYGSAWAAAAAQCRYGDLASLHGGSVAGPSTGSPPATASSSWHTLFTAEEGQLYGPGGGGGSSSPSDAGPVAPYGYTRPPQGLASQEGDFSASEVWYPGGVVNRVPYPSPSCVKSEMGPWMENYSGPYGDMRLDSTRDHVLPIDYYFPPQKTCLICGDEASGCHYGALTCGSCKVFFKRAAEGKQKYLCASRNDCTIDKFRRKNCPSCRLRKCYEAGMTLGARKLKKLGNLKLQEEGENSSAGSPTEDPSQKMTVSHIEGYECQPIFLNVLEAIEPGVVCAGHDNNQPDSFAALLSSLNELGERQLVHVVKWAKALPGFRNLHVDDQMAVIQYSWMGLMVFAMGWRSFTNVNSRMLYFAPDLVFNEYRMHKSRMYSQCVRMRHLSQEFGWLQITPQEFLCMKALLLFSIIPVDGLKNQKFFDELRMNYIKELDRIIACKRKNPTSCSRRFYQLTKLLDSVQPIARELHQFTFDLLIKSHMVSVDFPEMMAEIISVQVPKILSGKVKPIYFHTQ
In words: Antagonist activity at GAL4-DBD fused rat androgen receptor expressed in UAS-bla 293 cells assessed as reduction in R1881-induced activation incubated for 16 hrs followed by fluorescence substrate addition and measured after 2 hrs by beta lactamase reporter gene assay. It counts as cell-based.

The source made the active and inactive calls. No cut-off for these calls is given here.

Take `CC(O)(CSc1cc(C(F)(F)F)cc(C(F)(F)F)c1)C(=O)Nc1cccc(C(F)(F)C(F)(F)F)c1` (racemic): the T/C in the data set on MCF7 [1] came out at 10%; with MCF7 [2], 111%; with MCF7 [3], 5%; with MCF7 [4], 36%; in the data set on MCF7 [5], 119%; in the data set with MCF7 [6] it was 118%.
As to `CC(O)(COc1ccc(C(F)(F)C(F)(F)F)cc1)C(=O)Nc1cc(C(F)(F)F)cc(C(F)(F)F)c1` (racemic), the T/C in the data set on MCF7 [1] stood at 3%; in the data set on MCF7 [2], 116%; with MCF7 [3], 3%; in the data set on MCF7 [4], 26%; in the data set with MCF7 [5] it was 115%; with MCF7 [6], 112%.
With `CC(O)(COc1ccc(S(F)(F)(F)(F)F)cc1)C(=O)Nc1cc(C(F)(F)F)cc(C(F)(F)F)c1` (racemic), in data set [7], the survival at 384 h was 100%. Besides, the Activity entry in data set [8] is “Non-Toxic”. Besides, the result in the data set on CWR22R [9] and in the data set with CWR22R [13] was Active. The MTD in data set [10] is 100 mg/kg. In addition, the results for the Time with CWR22R [11] and with CWR22R [12] were 6.7 days and 14.3 days, respectively. In addition, the T/C with CWR22R [14] came out at 43.9%.
Take `CC(O)(COc1cccc(S(F)(F)(F)(F)F)c1)C(=O)Nc1ccc([N+](=O)[O-])c(C(F)(F)F)c1` (racemic): the IC50 on Androgen receptor came out at 540 nM.
In the case of `CC(O)(COc1ccccc1C(F)(F)F)C(=O)Nc1ccc(S(F)(F)(F)(F)F)cc1` (racemic), the IC50 at Androgen receptor is 1810 nM.

(Values after ChEMBL document CHEMBL4364301 (Eur J Med Chem, 2019).)
